Results: ChEMBL document CHEMBL1148285, “Pyridinium cationic lipids in gene delivery: a structure-activity correlation study” (J Med Chem, 2004)

Tested on: NCI-H23
Test: Transfection efficiency in NCI-H23 lung cancer cell line was determined.
Format: functional, cell-based
Conditions: Homo sapiens
How it was run: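 Cationic lipid/cholesterol 1:1 liposomes hydrated in PBS and bath-sonicated (twice 15 min, 65–68 °C; DOTAP/Chol at 37 °C). Lipoplexes with pGL3 (SV40-luciferase) at 2:1 charge ratio, 30 min at 22 °C in Optimem. NCI-H23 cells in RPMI 1640/10% FBS, 20 000 cells/well seeded 24 h before. Exposed 1 h, then medium added for 24 h. Lysate luciferase measured by luminometer, protein by BCA. Triplicate or quadruplicate, mean ± 1 SD.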

CCCCCCCC(=O)Oc1ccc(CC[n+]2c(C)cc(C)cc2C)cc1OC(=O)CCCCCCC
Activity: A

CCCCCCCCCCCCCCCC(=O)Oc1ccc(CC[n+]2c(C)cc(C)cc2C)cc1OC(=O)CCCCCCCCCCCCCCC
Activity: A

CCCCCCCCCCCCCCCCCC(=O)Oc1ccc(CC[n+]2c(C)cc(C)cc2C)cc1OC(=O)CCCCCCCCCCCCCCCCC
Activity: A

CCCCCCCCCCCCCCCCCC(=O)OCC(COC(=O)CCCCCCCCCCCCCCCCC)[n+]1c(C)cc(C)cc1C
Activity: A

CCCCCCCCCCCCCC(=O)Oc1ccc(CC[n+]2c(C)cc(C)cc2C)cc1OC(=O)CCCCCCCCCCCCC
Activity: A

CCCCCCCCCCCC(=O)Oc1ccc(CC[n+]2c(C)cc(C)cc2C)cc1OC(=O)CCCCCCCCCCC
Activity: A

CCCCCCCCCCCC(=O)OCC(COC(=O)CCCCCCCCCCC)[n+]1c(C)cc(C)cc1C
Activity: A

CCCCCCCCCCCCCCCC(=O)OCC(COC(=O)CCCCCCCCCCCCCCC)[n+]1c(C)cc(C)cc1C
Activity: A

CCCCCCCCCCCCCC(=O)OCC(COC(=O)CCCCCCCCCCCCC)[n+]1c(C)cc(C)cc1C
Activity: A

CCCCCCCCCC(=O)Oc1ccc(CC[n+]2c(C)cc(C)cc2C)cc1OC(=O)CCCCCCCCC
Activity: A
